The entries come from a sample that favours hits as a whole.
GSK3B inh – blocks human GSK3beta kinase activity. P49841. 300,000 tested, 0.038% active. GST-GSK3beta kinase, ADP-Glo luminescence, 60 min; active compounds read low. activity score (negative = inhibition), % at 10 µM;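 active means more than half of replicate wells score below -50%, meaning over 50% inhibition versus plate controls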;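 further: 0% = median DMSO wells and -100% = median GW8510 positive control wells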
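Test system: GST-fused GSK3beta enzyme, cell-free | Quantity: 1.6 ng GST-GSK3beta enzyme per well | Reagent: 25 µM ATP with peptide substrate | Schedule: 60 min enzyme reaction, room temperature | Signal: Luminescent ADP-Glo measurement of ADP formed | Read-out basis: Score relative to plate controls | Control set: DMSO and 20 µM GW8510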
DYRK1A inh – blocks rat Dyrk1A kinase activity; inhibition, % at 12.5 µM; ADP-Glo luminescence, NFATc1 peptide; 310,000 tested, 0.43% active; in the data active means inhibition above about 50%;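 further: plate controls were vehicle with enzyme for no effect and no enzyme for full effect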
GSK3 alpha inh – inhibitors of human GSK-3 alpha kinase | 320,000 tested, 0.1% active | ADP-Glo luminescence, 60 min | inhibition, % at 10 µM | P49840;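 active means more than half of replicates show inhibition above 20%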;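 further: GST-tagged GSK-3 alpha with peptide substrate and 25 µM ATP; 0% = DMSO neutral wells and 100% = GW8510 positive control wells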
Target sequence (P49840 whole entry, looked up): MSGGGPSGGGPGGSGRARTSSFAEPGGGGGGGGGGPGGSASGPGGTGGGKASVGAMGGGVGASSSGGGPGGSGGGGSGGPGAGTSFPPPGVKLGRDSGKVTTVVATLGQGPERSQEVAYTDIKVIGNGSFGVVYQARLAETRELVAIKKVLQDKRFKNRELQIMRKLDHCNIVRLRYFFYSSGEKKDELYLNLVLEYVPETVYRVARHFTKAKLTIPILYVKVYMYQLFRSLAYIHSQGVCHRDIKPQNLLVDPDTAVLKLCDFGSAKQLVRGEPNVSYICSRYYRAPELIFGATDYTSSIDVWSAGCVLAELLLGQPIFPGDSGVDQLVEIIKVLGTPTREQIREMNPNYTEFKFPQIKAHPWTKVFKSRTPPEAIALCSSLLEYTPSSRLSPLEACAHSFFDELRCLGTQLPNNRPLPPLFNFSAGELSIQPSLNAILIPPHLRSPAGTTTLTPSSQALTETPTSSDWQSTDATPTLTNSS
STK33 kinase inh – human STK33 kinase inhibition; Q9BYT3; purified STK33, MBP phosphorylation, ADP-Glo luminescence; inhibition, % at 10 µM; 320,000 tested, 0.073% active; AID 2661;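 active means inhibition at or above 25%, using the most active replicate where run in duplicate; inactive means inhibition below 25%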
Active calls of the source: *; x = not tested or not shown.

SMILES | GSK3B inh | DYRK1A inh | GSK3 alpha inh | STK33 kinase inh
O=C(O)CCn1cc(/C=N/O)c(-c2cccc([N+](=O)[O-])c2)n1 | -66* | 14 | 78* | 8
CC(C)(C)OC(=O)N1Cc2ccccc2C[C@H]1C(=O)NCC(=O)NCC1CCCO1 (some centres not stated) | 2 | -5 | -1 | 0
CCCN(CCC)Cc1c(C(=O)N/N=C/c2ccoc2)nnn1-c1nonc1N | -58* | -1 | 72* | 1
COc1ccc(C(=O)c2sc(Nc3ccccc3)nc2C)cc1 | 0 | 4 | 4 | 2
CCOC(=O)c1nnn(-c2nonc2N)c1-c1cccc2ccccc12 | -5 | -3 | 12 | 2
CC(C)(C)OC(=O)N1CCC(NC(=O)c2[nH]cnc2C(=O)Nc2ccon2)CC1 | x | -7 | 72* | -1
CCOC(=O)C1(Cc2cccc(OC)c2)CCCN(C(=O)CNC(C)=O)C1 (configuration not stated) | -1 | 12 | x | x
COc1ccc(C(=O)c2sc(NC(C)C)nc2N)cc1OC | x | 2 | 91* | -1
CC(=O)c1sc(NC(=O)c2ccco2)nc1-c1ccccc1 | 2 | 4 | -1 | -1
O=c1[nH]c(Nc2ccccc2Cl)cc2ccccc12 | -2 | 9 | -2 | -1
CN(C)S(=O)(=O)c1cccc2c1C(=O)c1ccccc1C2=O | 2 | 3 | 1 | 0
COc1ccccc1/C=C/C(=O)Nc1cccc(C(C)=O)c1 | 3 | 5 | x | 4
COCCNc1nc(N)c([N+](=O)[O-])c(NCC2CCCO2)n1 (configuration not stated) | -53* | 34 | 68* | 0
Cc1ccc(CNC(=O)C2CCN(S(=O)(=O)c3cccc4nonc34)CC2)cc1 | 5 | -3 | -2 | -1
Cc1cc(C)n2nc(C(=O)NC3CCCc4ccccc43)nc2n1 (configuration not stated) | 2 | 3 | 0 | 0
Cc1ccc(NC(=S)Nc2ccc3cn[nH]c3c2)c(C)c1 | -2 | 71* | 29 | 32*
O=C(NCc1ccc(F)cc1)c1cc2ccccc2o1 | x | -5 | 3 | 2
Cc1cccc(OCC(=O)Nc2nc3ccc([N+](=O)[O-])cc3s2)c1C | -1 | 1 | 10 | 7
NCCCNc1nc(N)c([N+](=O)[O-])c(NC2CCCCC2)n1 | 1 | 8 | 73* | 2
c1ccc(CSc2nnc(-c3ccncc3)o2)cc1 | 1 | 26 | 67* | 0
O=c1oc2cc(O)ccc2c2c1CCCC2 | -47 | 36 | 56* | 5
Nc1nc(NC2CCCCC2)nc(NCCO)c1[N+](=O)[O-] | -58* | 2 | 86* | 3
COc1ccc(-c2cc(=O)[nH]c(=O)[nH]2)cc1 | 1 | 29 | 7 | 1
CCOc1ccccc1C(=O)Nc1cc(Cl)ccc1O | -3 | 23 | 0 | 26*
N#Cc1c(Nc2ccccc2)c(/C=N/N=C/c2ccccc2)c[nH]c1=O | -3 | -10 | 0 | -1
SMILES | GSK3B inh | DYRK1A inh | GSK3 alpha inh | STK33 kinase inh
O=C(O)c1ccc(N/N=C/c2ccc(-c3cccc(Cl)c3)o2)cc1 | -1 | 18 | 3 | 0
CN(C)CCCNc1ccc(-c2cc(Nc3cccc(Cl)c3)ncn2)cn1 | -86* | 17 | 36 | 5
Clc1ccccc1OCc1nn2c(-c3ccncc3)nnc2s1 | 0 | 7 | -1 | 4
CN=C1S/C(=C\c2ccc(O)c(OC)c2)C(=O)N1C | -3 | x | 8 | 7
O=C(NCc1ccc(Cl)cc1)c1cccc2c1C(=O)N(CC1CCCO1)C2 (configuration not stated) | -3 | 4 | 0 | -1
Cc1cc(C)c(S(=O)(=O)/N=C2\C=C(NS(=O)(=O)c3ccccc3)C(=O)c3ccccc32)c(C)c1 | 0 | 7 | 0 | 1
CC1CCCN(CCCNC(=O)C2CCN(S(=O)(=O)N3CCC4(CC3)OCCO4)CC2)C1 (configuration not stated) | 2 | 1 | -1 | 1
N/C(=N\OC(=O)c1ccc(Cl)cc1Cl)c1ccccn1 | -11 | 8 | 6 | 6
Cc1ccc(C(=O)O/N=C(\N)c2ccccn2)c(Cl)c1 | -31 | 27 | 34 | 29*
O=c1c2ccccc2oc2cc(NCCCN3CCOCC3)ccc12 | -2 | 17 | 3 | 12
Cc1ccc2c(c1)nc(-n1nc(C)cc1C)c1nnnn12 | -2 | 1 | 3 | -1
Nc1nonc1-n1nnc(C(=O)N/N=C/c2ccc(O)cc2)c1CN1CCCCCC1 | -64* | 11 | 83* | 0
CC(=O)n1cc(-c2ccncc2)c2ccccc21 | -13 | 69* | 23 | 10
O=C(CSc1nc2[nH]ncc2c(=O)n1-c1ccccc1)NCCc1ccccc1 | -38 | 48 | 54* | 0
CC1(C)CC(=O)C=C(Nc2cc(-c3ccccc3)[nH]n2)C1 | -54* | 6 | 49 | 0
COc1cc(/C=N/n2c(C3CCCCC3)n[nH]c2=S)ccc1O | -10 | 14 | 24 | 34*
O=C(Nc1ccncc1)Nc1ccccn1 | -62* | 11 | 72* | 8
CNC(=O)c1c[nH]c2ccc(S(=O)(=O)Nc3ccccc3F)cc2c1=O | -1 | -3 | -2 | 46*
Cc1cccc(C)c1OCc1cc(C(=O)N2CCNC(=O)C2)no1 | 27 | x | -2 | 0
O=c1cc(-c2ccc(O)c(O)c2)oc2cc(O)cc(O)c12 | -35 | 91* | 27 | -1
Cc1ccc(N2CC(C(=O)Nc3ncc([N+](=O)[O-])s3)CC2=O)cc1 (configuration not stated) | -22 | -2 | 51* | 0
Cc1[nH]cnc1C(=O)N/N=C/c1c(Cl)cccc1Cl | -29 | 28 | 33 | 27*
CCOC(=O)c1nnn(-c2nonc2N)c1-c1ccccc1Cl | -24 | 6 | 55* | 2
COc1ccccc1NC(=O)CON=C(N)CC(=O)NC1CCCCC1 | x | -1 | -5 | -1
COc1ccc(C(=O)Nc2ccnc(-c3cccnc3)n2)cc1 | -13 | 31 | 1 | 0
CC1CCC2(CC1)NC(=O)N(CC(=O)Nc1sc3c(c1C(N)=O)CCC3)C2=O (configuration not stated) | -32 | 36 | 78* | 0
COc1ccc2c(Cl)c(C(=O)N/N=C/c3ccc4c(c3)OCO4)sc2c1 | 1 | 12 | 2 | -2
O=c1[nH]cccc1-c1nc2ccccc2[nH]1 | -2 | 10 | 72* | 10

Screening data from PubChem BioAssay.
